Test [1] is described as follows: In vitro inhibition of […] induced TNF-alpha production in human whole blood (HWB). It is filed as functional, tissue-based.
The target of test [2] is Voltage-gated inwardly rectifying potassium channel KCNH2 (Homo sapiens, UniProt Q12809).
Test [3] concerns Canis familiaris. The test is described as follows: Change in QTc were measured at 15 and 30 min after dosing of bolus at 10 mg/kg in dogs. It is filed as functional, Canis lupus familiaris. In a few lines: (§1)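 Chloralose-anesthetized mongrel dogs (n = 2 or 3) given iv bolus over 2–5 min as solution in 60–80% PEG-200. QTc recorded at 15 and 30 min postdose as percent change from baseline per dog; values averaged, ΔQTc taken as maximal mean percent change (range given).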

Test [4] in a line: In vitro inhibitory activity was determined against human whole blood. It is filed as functional.
Test [5] relates to Canis familiaris. The test is described as follows: Range of plasma concentration measured between 2 and 30 min in dogs after intravenous bolus dosing at 10 mg/kg. The class given is functional, organism-based. Further details: dose 10 mg/kg. To be noted: Canis lupus familiaris. In short, it runs like this:
(§2)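 Anesthetized mongrel dogs, iv bolus (2–5 min) in 60–80% PEG-200; plasma drug levels measured by HPLC between 2 and 30 min after dosing, reported as range (±0.2 µM); data from n ≥ 2 dogs.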

Test [6] concerns the target 3',5'-cyclic-AMP phosphodiesterase 4A (Homo sapiens, UniProt P27815). Nature of the test: In vitro inhibitory activity was determined against human Phosphodiesterase 4 isoform using a construct representing the common region of spliced variants expressed as a GST-fusion protein in Sf 9 cells. It is filed as cell-based. In a few lines: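 Human PDE4A, common-region construct of spliced variants expressed as GST-fusion in Sf9 cells; values mean ± SEM with n reported.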

The nature of test [7]: Ratio of lowest plasma concentration to measured over 30 min interval to 50% inhibition of LPS-induced TNF alpha production in human whole blood. The class given is functional.
The test system of test [8] is Canis familiaris. Nature of the test: Change in QTc were measured at 15 and 30 min after dosing of bolus at 3 mg/kg in dogs. It is filed as functional, Canis lupus familiaris. In a few lines: as §1
Test [9] concerns Canis familiaris. Nature of the test: Range of plasma concentration measured between 2 and 30 min in dogs after intravenous bolus dosing at 3 mg/kg. More on the design: dose 3 mg/kg. It is filed as functional, organism-based. To be noted: Canis lupus familiaris. In short, it runs like this:
as §2

Sequence of 3',5'-cyclic-AMP phosphodiesterase 4A (P27815 whole entry, looked up, stated change not applied, the tested form may be a part, canonical isoform): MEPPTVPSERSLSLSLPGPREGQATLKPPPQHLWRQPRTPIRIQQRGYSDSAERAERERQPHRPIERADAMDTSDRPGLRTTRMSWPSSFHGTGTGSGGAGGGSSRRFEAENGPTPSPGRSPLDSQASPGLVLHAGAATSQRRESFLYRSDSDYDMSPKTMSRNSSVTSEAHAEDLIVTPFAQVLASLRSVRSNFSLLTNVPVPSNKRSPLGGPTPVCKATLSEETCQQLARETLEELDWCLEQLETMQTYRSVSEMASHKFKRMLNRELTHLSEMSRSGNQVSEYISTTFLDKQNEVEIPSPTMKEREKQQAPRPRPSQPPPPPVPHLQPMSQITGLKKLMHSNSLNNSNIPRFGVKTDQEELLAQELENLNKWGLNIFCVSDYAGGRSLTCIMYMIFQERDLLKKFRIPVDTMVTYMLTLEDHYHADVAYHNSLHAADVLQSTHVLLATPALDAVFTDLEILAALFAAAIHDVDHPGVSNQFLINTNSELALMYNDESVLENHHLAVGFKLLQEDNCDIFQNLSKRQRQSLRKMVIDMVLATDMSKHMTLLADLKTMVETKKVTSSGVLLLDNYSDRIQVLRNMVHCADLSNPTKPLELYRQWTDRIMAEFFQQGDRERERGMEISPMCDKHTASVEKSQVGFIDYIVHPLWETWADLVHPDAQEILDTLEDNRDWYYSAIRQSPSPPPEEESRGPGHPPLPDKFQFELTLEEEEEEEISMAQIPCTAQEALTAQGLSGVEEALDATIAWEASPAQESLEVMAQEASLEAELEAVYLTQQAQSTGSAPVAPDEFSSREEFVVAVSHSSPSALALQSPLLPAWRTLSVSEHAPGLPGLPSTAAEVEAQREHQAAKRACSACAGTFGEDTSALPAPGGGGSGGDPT
Sequence of Voltage-gated inwardly rectifying potassium channel KCNH2 (Q12809 whole entry): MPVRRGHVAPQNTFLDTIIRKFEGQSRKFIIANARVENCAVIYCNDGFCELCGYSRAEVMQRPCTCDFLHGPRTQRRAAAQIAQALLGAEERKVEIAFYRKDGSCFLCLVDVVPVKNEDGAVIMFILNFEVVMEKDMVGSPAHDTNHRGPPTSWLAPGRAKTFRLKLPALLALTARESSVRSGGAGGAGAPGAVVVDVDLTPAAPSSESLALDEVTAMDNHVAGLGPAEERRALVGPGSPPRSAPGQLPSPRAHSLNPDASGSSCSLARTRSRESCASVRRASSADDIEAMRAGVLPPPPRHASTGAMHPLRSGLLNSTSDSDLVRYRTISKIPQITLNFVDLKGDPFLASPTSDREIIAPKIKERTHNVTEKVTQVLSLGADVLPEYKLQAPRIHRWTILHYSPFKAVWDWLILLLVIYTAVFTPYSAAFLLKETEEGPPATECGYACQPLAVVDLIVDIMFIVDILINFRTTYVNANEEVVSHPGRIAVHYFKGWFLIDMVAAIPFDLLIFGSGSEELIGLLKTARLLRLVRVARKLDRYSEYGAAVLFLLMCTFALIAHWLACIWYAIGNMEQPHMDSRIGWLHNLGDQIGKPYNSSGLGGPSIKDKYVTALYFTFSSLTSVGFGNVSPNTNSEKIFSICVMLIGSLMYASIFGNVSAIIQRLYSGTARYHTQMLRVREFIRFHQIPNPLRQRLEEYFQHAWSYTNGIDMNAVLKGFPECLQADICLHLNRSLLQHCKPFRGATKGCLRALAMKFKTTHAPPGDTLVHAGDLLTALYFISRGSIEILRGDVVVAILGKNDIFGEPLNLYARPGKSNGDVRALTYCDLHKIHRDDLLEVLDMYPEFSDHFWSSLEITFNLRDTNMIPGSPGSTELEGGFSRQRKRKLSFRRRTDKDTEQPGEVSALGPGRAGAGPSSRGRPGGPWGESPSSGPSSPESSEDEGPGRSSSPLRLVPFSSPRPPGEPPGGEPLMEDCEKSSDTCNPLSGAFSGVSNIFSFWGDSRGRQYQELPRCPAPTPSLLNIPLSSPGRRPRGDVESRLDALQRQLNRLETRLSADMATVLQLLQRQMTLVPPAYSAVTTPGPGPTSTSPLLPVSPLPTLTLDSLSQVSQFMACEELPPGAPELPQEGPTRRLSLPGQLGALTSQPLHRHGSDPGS

Broadly, the IC50 is the point on the concentration scale where inhibition reaches its midpoint. A high value points to weaker potency. A word on the Ki: it is the equilibrium dissociation constant of an inhibitor or competing ligand from its target. Turning to `[O-][n+]1cccc(C[C@@H](c2ccc(OC(F)F)c(OC3CC3)c2)c2cnc(C(O)(C(F)(F)F)C(F)(F)F)s2)c1`, the IC50 in [1] (Homo sapiens, Blood) came out at 90 nM; in [4] it was 90 nM; in [6], 0.5 nM. For the same compound, in test [2], the Ki came to 61400 nM. The Change with Canis familiaris [3] was 3%. In the test with Canis familiaris [5], this compound displayed a Plasma concentration of 25 µM. In addition, the “Ratio plasma concentration/IC50” value in [7] is listed as 211.

With `CC(C)(O)c1ncc(C(Cc2cc[n+]([O-])cc2)c2ccc(OC(F)F)c(OC3CCC3)c2)s1` (stereo unspecified), the 50% inhibitory concentration (IC50) in [1] (Homo sapiens, Blood) worked out at 90 nM; in [4], 100 nM; in [6], 0.5 nM. Moreover, the affinity in [2], expressed as Ki, was 58400 nM. The Change in the test with Canis familiaris [3] is 2.9%. In the test with Canis familiaris [5], this compound returned a Plasma concentration of 10 µM. Further, in test [7], the “Ratio plasma concentration/IC50” value stood at 40.

Regarding `[O-][n+]1cccc(C[C@H](c2ccc(OC(F)F)c(OC3CC3)c2)c2cnc(C(O)(C(F)(F)F)C(F)(F)F)s2)c1`, the IC50 was 2640 nM in test [1] (Homo sapiens, Blood) and 48 nM in test [6]. In [2], this compound returned a Ki of 39000 nM.

Turning to `CC(O)(c1ccccc1)c1ccc(C(Cc2cc[n+]([O-])cc2)c2ccc(OC(F)F)c(OC(F)F)c2)cn1` (stereo unspecified), the IC50 is 160 nM in [1] (Homo sapiens, Blood); 160 nM in test [4]; 2.1 nM in [6]. In addition, in test [2], affinity was put at a Ki of 1180 nM. The same compound registered a Change with Canis familiaris [8] of 8.9%. For the same compound, in test [7], the “Ratio plasma concentration/IC50” value was found to be 12.5. Further, the Plasma concentration with Canis familiaris [9] is 5 µM.

Consider `CC(C)(O)c1ccc(C(Cc2cc[n+]([O-])cc2)c2ccc(OC(F)F)c(OC3CCC3)c2)cn1` (stereo unspecified), for which the IC50 in test [1] (Homo sapiens, Blood) is 120 nM; in test [6] it was 1 nM. In addition, the Ki in [2] stood at 25000 nM.

Consider `CC(C)(O)c1ccc(C(Cc2cc[n+]([O-])cc2)c2ccc(OC(F)F)c(OC3CCC3)c2)cc1` (racemic), for which the IC50 was 260 nM in [1] (Homo sapiens, Blood) and 1.6 nM in [6]. In test [2], this compound came in with a Ki of 22400 nM.

Consider `[O-][n+]1ccc(CC(c2ccc(OC(F)F)c(OC3CCC3)c2)c2cnc(C(O)(C(F)(F)F)C(F)(F)F)s2)cc1` (racemic), for which the IC50 was determined as 20 nM in test [1] (Homo sapiens, Blood) and 0.8 nM in test [6]. Moreover, in test [2], the Ki was 38100 nM.

In the case of `[O-][n+]1ccc(CC(c2ccc(OC(F)F)c(OC3CC3)c2)c2cnc(C(O)(C(F)(F)F)C(F)(F)F)s2)cc1` (racemic), the IC50 in test [1] (Homo sapiens, Blood) was determined as 20 nM; in [6], 0.4 nM.

For `CC(C)(O)c1ccc(C(Cc2ccc[n+]([O-])c2)c2ccc(OC(F)F)c(OC3CC3)c2)cn1` (single isomer, unassigned; (+)2d), the half-maximal inhibitory concentration (IC50) in test [1] came to 200 nM; in [6] it was 2.1 nM. Besides, the affinity in test [2] corresponds to a Ki of 42200 nM.

For `CC(C)(O)c1ccc(C(Cc2cc[n+]([O-])cc2)c2ccc(OC(F)F)c(OC3CC3)c2)cn1` (single isomer, unassigned; (+)), the values for the IC50 in test [1] and in test [6] were 60 nM and 1.2 nM, respectively.

Compound `CC(C)(O)c1ccc(C(CC2=CCC(=O)N=C2)c2ccc(OC(F)F)c(OC3CC3)c2)cn1` (single isomer, unassigned; (+)) displayed an IC50 in test [1] (Homo sapiens, Blood) of 60 nM.

As for `CC(C)(O)c1ccc(C(Cc2ccc[n+]([O-])c2)c2ccc(OC(F)F)c(OC3CC3)c2)cn1` (single isomer, unassigned; (-)2d), the figures for the half-inhibitory concentration (IC50) in [1] and in [6] were 17900 nM and 334 nM, respectively. This compound also displayed an inhibition constant (Ki) in test [2] of 44700 nM.

With `CC(C)(O)c1ccc(C(Cc2cc[n+]([O-])cc2)c2ccc(OC(F)F)c(OC3CC3)c2)cn1` (single isomer, unassigned; (-)), the IC50 in [1] stood at 3520 nM; in [6], 55 nM.

On to `CC(C)(O)c1ccc(C(Cc2cc[n+]([O-])cc2)c2ccc(OC(F)F)c(OC(F)F)c2)cn1` (single isomer, unassigned; (-)), for which the figures for the concentration for half-maximal inhibition (IC50) in test [1] and in [6] were 640 nM and 35 nM, respectively. Besides, the Ki in test [2] is 22700 nM.

In the case of `CC(C)(O)c1ccc(C(Cc2cc[n+]([O-])cc2)c2ccc(OC(F)F)c(OC(F)F)c2)cn1` (stereo in doubt; 2a(+)), the IC50 in test [1] amounted to 9010 nM; in test [6], 520 nM. The Ki in [2] amounted to 25400 nM.

On to `COc1ccc([C@H](Cc2ccncc2)c2ccccc2)cc1OC1CCCC1` [CDP840], for which the IC50 in [1] (Homo sapiens, Blood) worked out at 16200 nM; in test [6], 4.3 nM.

With `O=c1[nH]c2c(O)ccc(CCNCCS(=O)(=O)CCCOCCc3ccccc3)c2s1` [SIBENADET], the concentration for half-maximal inhibition (IC50) is 18000 nM in [1] (Homo sapiens, Blood) and 38 nM in test [6].

The record behind these values is ChEMBL document CHEMBL1145790, “Optimization of a tertiary alcohol series of phosphodiesterase-4 (PDE4) inhibitors: structure-activity relationship related to PDE4 inhibition and human ether-a-go-go related gene potassium channel binding affinity” (J Med Chem, 2003).
